Laboratory results taken from ChEMBL document CHEMBL3271979, “Inhibition of solid tumors by nitrosoureas. 1. Lewis lung carcinoma” (1977).
Calls of active or inactive are those of the source. The calls are words filed in the database; no cut-off is given here.

What was measured:
Mus musculus [1] = test: Antitumor activity against mouse advanced Lewis lung carcinoma allografted in ip dosed BDF1 mouse assessed as complete regression of established tumor administered as single dose on day 6 or 7 post-tumor implantation; format: functional, organism-based
How it was run: (§1)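 BDF1 mice (C57Blk/6 × DBA/2) implanted sc by trocar with Lewis lung tumor fragments of about 40 mg, taken only from bacteriologically sterile donor tumors. Mice bearing tumors of about 400 mg (day 6-7) were selected. Each received a single ip dose on day 7, at or below the LD10 in normal mice. Groups were of 10 mice. Tumor weight was taken from calipers as w = ab²/2, measured at least twice weekly. Matched non-tumor mice served as toxicity controls.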

[2] = Antitumor activity against mouse advanced Lewis lung carcinoma allografted in ip dosed BDF1 mouse assessed as increase in host lifespan administered as single dose on day 6 or 7 post-tumor implantation; format: functional
How it was run: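 Advanced Lewis lung model: about 40 mg fragments implanted sc by trocar into BDF1 mice, and mice with tumors of about 400 mg (day 6-7) selected. Tumor weight from calipers, w = ab²/2. Agent given as one ip dose in distilled water or physiological saline. Nontumor-bearing mice received matching doses as toxicity controls.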

Mus musculus [3] = test: Antitumor activity against mouse advanced Lewis lung carcinoma allografted in BDF1 mouse assessed as disease cure at 45 mg/kg, ip administered as single dose on 7th day post-tumor implantation measured for 80 days post-drug treatment; format: functional, organism-based; design: dose 45 mg/kg; how it was run: as §1
Mus musculus [4] = test: Antitumor activity against mouse advanced Lewis lung carcinoma allografted in BDF1 mouse assessed as disease cure at 30 mg/kg, ip administered as single dose on 7th day post-tumor implantation measured for 80 days post-drug treatment; format: functional, organism-based; design: dose 30 mg/kg; how it was run: as §1
[5] = Antitumor activity against mouse advanced Lewis lung carcinoma allografted in BDF1 mouse assessed as increase in host life span at 45 mg/kg, ip administered as single dose on 7th day post-tumor implantation; format: functional; conditions: route intraperitoneal
How it was run: (§2)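 BDF1 mice (C57Blk/6 × DBA/2) implanted sc by trocar with about 40 mg Lewis lung tumor fragments from bacteriologically sterile donors. Advanced-disease groups held tumors of about 400 mg by day 6-7, sized by caliper (w = ab²/2). Single ip injection on day 7, in water or saline vehicle, at or below the LD10 in normal mice. Tumors measured at least twice weekly.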

[6] = Antitumor activity against mouse advanced Lewis lung carcinoma allografted in BDF1 mouse assessed as increase in host life span at 30 mg/kg, ip administered as single dose on 7th day post-tumor implantation; format: functional; conditions: route intraperitoneal; how it was run: as §2
Mus musculus [7] = test: Antitumor activity against mouse advanced Lewis lung carcinoma allografted in BDF1 mouse assessed as complete regression of established tumor at 30 mg/kg, ip administered as single dose on 7th day post-tumor implantation; format: functional, organism-based; design: dose 30 mg/kg; how it was run: as §1
Mus musculus [8] = test: Antitumor activity against mouse advanced Lewis lung carcinoma allografted in ip dosed BDF1 mouse assessed as disease cure administered as single dose on day 6 or 7 post-tumor implantation; format: functional, organism-based; how it was run: as §1
[9] = Antitumor activity against mouse early Lewis lung carcinoma allografted in BDF1 mouse assessed as increase in host life span at 38 mg/kg, ip administered as single dose on 1 or 2 days post-tumor implantation; format: functional; conditions: route intraperitoneal
How it was run: (§3)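 BDF1 mice (C57Blk/6 × DBA/2) implanted sc by trocar with ~40 mg Lewis lung tumor fragments from bacteriologically sterile donor tumors. Single ip dose on day 1 or 2, as a solution or suspension in water (CMC or gum acacia) or saline (HPC or Tween 80). Read-out is […]. Same-dose toxicity controls were run in nontumor-bearing mice.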

[10] = Antitumor activity against mouse early Lewis lung carcinoma allografted in BDF1 mouse assessed as increase in host life span at 26 mg/kg, ip administered as single dose on 1 or 2 days post-tumor implantation; format: functional; conditions: route intraperitoneal; how it was run: as §3
[11] = Antitumor activity against mouse early Lewis lung carcinoma allografted in BDF1 mouse assessed as time delay in tumor growth at 38 mg/kg, ip administered as single dose on 1 or 2 days post-tumor implantation; format: functional; conditions: route intraperitoneal
How it was run: (§4)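 BDF1 mice (C57Blk/6 × DBA/2) implanted sc by trocar with ~40 mg Lewis lung tumor fragments from bacteriologically sterile donors. A single ip dose was given on day 1 or 2, as a solution or suspension in water or saline with suspending agent, at ≤0.5 ml. Tumors were measured by caliper at least twice weekly, with weight = ab²/2. Delay was taken as the days for the tumor to reach 1 g.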

[12] = Antitumor activity against mouse early Lewis lung carcinoma allografted in BDF1 mouse assessed as time delay in tumor growth at 26 mg/kg, ip administered as single dose on 1 or 2 days post-tumor implantation; format: functional; conditions: route intraperitoneal; how it was run: as §4
[13] = (§5) Antitumor activity against mouse early Lewis lung carcinoma allografted in ip dosed BDF1 mouse assessed as disease cure administered as single dose on 1 or 2 days post-tumor implantation measured for 80 days post-drug treatment; format: functional
How it was run: (§6)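 BDF1 mice implanted sc by trocar with ~40 mg Lewis lung fragments from sterile donor tumors. A single ip dose was given on day 1 or 2 after implant, in water or saline vehicle. Cures were scored in animals observed for at least 80 days after treatment. Drug-toxicity controls were matched non-tumor-bearing mice monitored for body weight and deaths.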

[14] = Ratio of ED50 for antitumor activity against mouse L1210 cells allografted in ip dosed mouse to LD10 for mouse
Mus musculus [15] = test: Antitumor activity against mouse early Lewis lung carcinoma allografted in ip dosed BDF1 mouse administered as single dose on 1 or 2 days post-tumor implantation measured for 80 days post-drug treatment; format: functional, organism-based; how it was run: as §6
Mus musculus [16] = test: Antitumor activity against mouse advanced Lewis lung carcinoma allografted in BDF1 mouse assessed as disease cure at 32 mg/kg, ip administered as single dose on 7th day post-tumor implantation measured for 80 days post-drug treatment; format: functional, organism-based; design: dose 32 mg/kg; how it was run: as §1
Mus musculus [17] = test: Antitumor activity against mouse advanced Lewis lung carcinoma allografted in BDF1 mouse assessed as disease cure at 21 mg/kg, ip administered as single dose on 7th day post-tumor implantation measured for 80 days post-drug treatment; format: functional, organism-based; design: dose 21 mg/kg; how it was run: as §1
[18] = Antitumor activity against mouse advanced Lewis lung carcinoma allografted in BDF1 mouse assessed as increase in host life span at 21 mg/kg, ip administered as single dose on 7th day post-tumor implantation; format: functional; conditions: route intraperitoneal; how it was run: as §2
[19] = Antitumor activity against mouse advanced Lewis lung carcinoma allografted in BDF1 mouse assessed as increase in host life span at 32 mg/kg, ip administered as single dose on 7th day post-tumor implantation; format: functional; conditions: route intraperitoneal; how it was run: as §2
[20] = Antitumor activity against mouse early Lewis lung carcinoma allografted in BDF1 mouse assessed as increase in host life span at 13 mg/kg, ip administered as single dose on 1 or 2 days post-tumor implantation; format: functional; conditions: route intraperitoneal
How it was run: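 Early disease: BDF1 mice carrying sc trocar implants of about 40 mg Lewis lung fragments. One ip dose given on day 1 or 2 after implant, in distilled water or saline, at ≤0.5 ml. Endpoints were % increase in life-span of dying animals and delay in days for the primary tumor to reach 1 g. Untreated controls served as reference.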

[21] = Antitumor activity against mouse early Lewis lung carcinoma allografted in BDF1 mouse assessed as increase in host life span at 30 mg/kg, ip administered as single dose on 1 or 2 days post-tumor implantation; format: functional; conditions: route intraperitoneal; how it was run: as §3
[22] = Antitumor activity against mouse early Lewis lung carcinoma allografted in BDF1 mouse assessed as time delay in tumor growth at 13 mg/kg, ip administered as single dose on 1 or 2 days post-tumor implantation; format: functional; conditions: route intraperitoneal
How it was run: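 Sc trocar implants of about 40 mg Lewis lung fragments in BDF1 mice. A single ip injection was given on day 1 or 2, in water or physiological saline, at ≤0.5 ml. Tumor size came from caliper length and width as w = ab²/2, measured at least twice weekly. Growth delay is the extra days taken to reach 1 g, compared with untreated controls.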

[23] = Antitumor activity against mouse early Lewis lung carcinoma allografted in BDF1 mouse assessed as time delay in tumor growth at 30 mg/kg, ip administered as single dose on 1 or 2 days post-tumor implantation; format: functional; conditions: route intraperitoneal; how it was run: as §4
Mus musculus [24] = test: Antitumor activity against mouse advanced Lewis lung carcinoma allografted in BDF1 mouse assessed as disease cure at 36 mg/kg, ip administered as single dose on 7th day post-tumor implantation measured for 80 days post-drug treatment; format: functional, organism-based; design: dose 36 mg/kg; how it was run: as §1
[25] = Antitumor activity against mouse advanced Lewis lung carcinoma allografted in BDF1 mouse assessed as increase in host life span at 36 mg/kg, ip administered as single dose on 7th day post-tumor implantation; format: functional; conditions: route intraperitoneal; how it was run: as §2
Mus musculus [26] = test: Antitumor activity against mouse advanced Lewis lung carcinoma allografted in BDF1 mouse assessed as complete regression of established tumor at 32 mg/kg, ip administered as single dose on 7th day post-tumor implantation; format: functional, organism-based; design: dose 32 mg/kg; how it was run: as §2
Mus musculus [27] = test: as §5; format: functional; how it was run: as §6
L1210 = test: Antitumor activity against mouse L1210 cells allografted in ip dosed mouse assessed as disease cure administered as single dose; format: functional, organism-based
Mus musculus [28] = test: Antitumor activity against mouse advanced Lewis lung carcinoma allografted in BDF1 mouse assessed as complete regression of established tumor at 36 mg/kg, ip administered as single dose on 7th day post-tumor implantation; format: functional, organism-based; design: dose 36 mg/kg; how it was run: as §1

Compound	inhibition (Mus musculus [1])	ILS [2]	Activity (Mus musculus [8])	other results
CC[C@H]1CC[C@H](NC(=O)N(CCF)N=O)CC1	inactive	<25%	–	–
CCOC(=O)[C@H]1CCC[C@@H](NC(=O)N(CCCl)N=O)C1 (relative stereo)	Active	–	inactive	Activity (Mus musculus [3]): inactive; Activity (Mus musculus [4]): inactive; ILS at 45 mg/kg [5]: 0%; ILS at 30 mg/kg [6]: 62%; inhibition (Mus musculus [7]): inactive
O=NN(CCF)C(=O)N[C@H]1CC[C@H](C(=O)O)CC1	–	–	Active	ILS at 45 mg/kg [5]: 60%
O=NN(CCCl)C(=O)NC1CCCC1	inactive	<25%	–	–
O=NN(CCCl)C(=O)N[C@H]1CC[C@H](O)CC1	inactive	<25%	–	ILS at 38 mg/kg [9]: 146%; ILS at 26 mg/kg [10]: 84%; Time [11]: 10.2 days; Time [12]: 3.3 days; Activity [13]: 10%; Ratio [14]: 0.4
C[C@H]1CC[C@@H](NC(=O)N(CCCl)N=O)CC1	inactive	<25%	–	–
O=NN(CCCl)C(=O)N[C@H]1CC[C@@H](NC(=O)N(CCCl)N=O)CC1	inactive	<25%	–	–
CO[C@H]1CC[C@@H](NC(=O)N(CCCl)N=O)CC1	–	–	–	Activity (Mus musculus [15]): inactive
COC(=O)[C@H]1CC[C@H](NC(=O)N(CCCl)N=O)CC1	Active	–	inactive	Activity (Mus musculus [16]): inactive; Activity (Mus musculus [17]): inactive; ILS at 21 mg/kg [18]: 113%; ILS at 32 mg/kg [19]: 86%
O=NN(CCCl)C(=O)N[C@H]1CC[C@H](C(=O)O)CC1	–	–	Active	ILS at 13 mg/kg [20]: 33%; ILS at 30 mg/kg [21]: 115%; Activity (Mus musculus [4]): inactive; ILS at 30 mg/kg [6]: 67%; Time [22]: 7.6 days; Time [23]: 20 days; Activity [13]: >50%; Ratio [14]: 0.6
O=NN(CCF)C(=O)NC1CCSCC1	inactive	>25%	inactive	Activity (Mus musculus [24]): inactive; ILS at 36 mg/kg [25]: 87%
O=NN(CCCl)C(=O)NCCCl [CARMUSTINE]	inactive	<25%	–	Activity (Mus musculus [16]): inactive; inhibition (Mus musculus [26]): inactive
CC(C)[C@H]1CC[C@H](NC(=O)N(CCF)N=O)CC1	inactive	<25%	–	–
C[C@H]1CCC[C@@H](NC(=O)N(CCCl)N=O)C1 (relative stereo)	inactive	<25%	–	–
CC(=O)O[C@H]1CC[C@H](NC(=O)N(CCF)N=O)CC1	inactive	<25%	–	–
O=NN(CCCl)C(=O)NC1CC2CCC1C2 (configuration not stated)	inactive	>25%	inactive	–
CCCCCC(C)NC(=O)N(CCCl)N=O (configuration not stated)	inactive	<25%	–	Activity (Mus musculus [27]): inactive; Activity (Mus musculus [15]): inactive; Activity (L1210): inactive
O=NN(CCCl)C(=O)NC1CCS(=O)(=O)C1 (configuration not stated)	inactive	<25%	–	–
O=NN(CCF)C(=O)N[C@H]1CC[C@@H](C(=O)O)CC1	inactive	<25%	–	–
O=NN(CCF)C(=O)N[C@H]1CC[C@H](NC(=O)N(CCCl)N=O)CC1	inactive	<25%	–	–
C[C@H]1S(=O)(=O)C[C@@H](NC(=O)N(CCCl)N=O)CS1(=O)=O	inactive	>25%	inactive	Activity (Mus musculus [16]): inactive; inhibition (Mus musculus [26]): inactive; ILS at 32 mg/kg [19]: 10%; Activity (Mus musculus [27]): inactive; Activity (Mus musculus [15]): inactive; Ratio [14]: 0.6
O=NN(CCCl)C(=O)NC1C=CCCC1 (configuration not stated)	inactive	<25%	–	–
O=NN(CCCl)C(=O)NCCF	–	–	–	Activity (Mus musculus [16]): inactive; inhibition (Mus musculus [26]): inactive; ILS at 32 mg/kg [19]: 44%
CC(=O)O[C@H]1CC[C@H](NC(=O)N(CCCl)N=O)CC1	inactive	>25%	inactive	Activity (Mus musculus [24]): inactive; ILS at 36 mg/kg [25]: 34%; inhibition (Mus musculus [28]): inactive
O=NN(CCCl)C(=O)N[C@@H]1CCC[C@H](C(=O)O)C1 (relative stereo)	inactive	<25%	–	–
C[C@H]1S(=O)(=O)C[C@H](NC(=O)N(CCCl)N=O)CS1(=O)=O	inactive	<25%	–	Activity (Mus musculus [27]): inactive; Activity (Mus musculus [15]): inactive; Ratio [14]: 0.4
